Compound activity deposited in PubChem by Sanford-Burnham Center for Chemical Genomics.
hIAP inh = blocks human intestinal alkaline phosphatase; P09923; purified IAP, CDP-Star luminescence, 30 min; inhibition, % at 10 µM; 330,000 compounds, 0.12% hits; AID 2544;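 active = inhibition reaching a set limit with compound at 10 µM in the primary screen, cut at about 35% in these data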;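 also: plate controls were DMSO wells with enzyme for no effect and no-enzyme buffer wells for full effect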
Target sequence (P09923 whole entry, looked up): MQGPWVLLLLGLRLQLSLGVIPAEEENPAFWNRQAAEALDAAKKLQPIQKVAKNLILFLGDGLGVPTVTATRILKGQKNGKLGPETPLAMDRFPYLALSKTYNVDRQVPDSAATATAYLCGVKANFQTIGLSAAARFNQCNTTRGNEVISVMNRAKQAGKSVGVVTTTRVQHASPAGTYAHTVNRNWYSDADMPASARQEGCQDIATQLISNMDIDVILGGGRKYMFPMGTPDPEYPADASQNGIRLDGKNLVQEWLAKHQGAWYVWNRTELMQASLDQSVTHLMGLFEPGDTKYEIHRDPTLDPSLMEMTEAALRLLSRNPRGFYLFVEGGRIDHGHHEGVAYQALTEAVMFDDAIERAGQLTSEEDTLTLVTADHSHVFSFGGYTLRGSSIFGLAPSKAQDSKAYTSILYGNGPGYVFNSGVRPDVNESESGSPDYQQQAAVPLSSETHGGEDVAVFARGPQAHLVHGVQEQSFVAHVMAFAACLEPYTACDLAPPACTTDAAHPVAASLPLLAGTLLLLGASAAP
hIAP act = increases human intestinal alkaline phosphatase activity. P09923. purified human IAP, CDP-Star luminescence, 30 min; active compounds read high; 1 = vehicle-only enzyme, 0 = enzyme-free background. activation factor at 10 µM. 330,000 compounds, 0.16% hits. AID 2524;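 active = activation factor of the enzyme at least 2-fold when tested at 20 µM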
mIAP activ = mouse IAP activation | muIAP, CDP-Star luminescence, 30 min; active compounds read high; 1 = vehicle-only enzyme signal, 0 = enzyme-free wells | activation factor at 10 µM | 330,000 compounds, 0.24% hits;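 active = activation factor of at least 2 at 20 µM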
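also added = chemiluminescent substrate CDP-Star | test system = mouse IAP enzyme | signal = chemiluminescence readout | compound = DMSO-dissolved test compounds | incubation = 30 min at room temperature | benchmarks = DMSO wells, no-enzyme wells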
bIAP activator = increases bovine intestinal alkaline phosphatase activity; purified bovine IAP, CDP-star luminescence, 30 min; active compounds read high; fold of DMSO-control signal, blank-subtracted; activation factor at 20 µM; 200,000 compounds, 0.17% hits;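 active = activation factor of 2 or more at 20 µM, a signal rise over negative controls twice the positive control's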
bIAP inhibitor = blocks bovine intestinal alkaline phosphatase activity; purified bovine IAP, CDP-star luminescence, 30 min; inhibition, % at 20 µM; 190,000 tested, under 10 active;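 active = over 50% inhibition of intestinal alkaline phosphatase at 20 µM in the single-dose screen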
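System: purified bovine intestinal alkaline phosphatase (IAP) enzyme; Input: IAP diluted 1/65,000,000 in the well; Measured by: CDP-star luminescence signal; Compound dosing: 20 µM single dose; Incubation: 30 min reaction at room temperature.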
mIAP inh = mouse IAP inhibition; purified mouse IAP, CDP-Star luminescence, 30 min; 330,000 compounds, 0.2% hits; inhibition, % at 10 µM;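 active = inhibition of at least 40% at 10 µM in the primary screen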;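 also: plate controls were DMSO with enzyme for no effect and no enzyme wells for full effect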
The depositor's hits bear a star; i = inactive; / = no result given. Most compounds without a hit are left out; they make up all but 0.79% or so of the library.

SMILES	hIAP inh	hIAP act	mIAP activ	bIAP activator	bIAP inhibitor	mIAP inh
CC(C)NC(=O)N(C)C[C@H]1Oc2ccc(NC(=O)Nc3ccc4c(c3)OCO4)cc2C(=O)N([C@H](C)CO)C[C@@H]1C	-18	1.2	1.3	/	/	-25
COC(=O)c1ccc(N2NC(=O)/C(=C/c3cc(OC)c(OC)c(OC)c3)C2=O)cc1	1	0.99	1	/	/	-2
CC(Cc1cccs1)NC(=O)Nc1ccc(Cl)cc1 (configuration not stated)	-12	1.1	2.3*	0.8	16	-130
O=C(N1CCN(c2ccccc2F)CC1)C1(c2cccs2)CCOCC1	7	0.93	1	3.7*	-275	-3
Oc1cccc(/C=N/Nc2nn3cnnc3c3ccccc23)c1	6	0.94	1	/	/	-5
COC(=O)CSc1nnc(Cc2ccccc2)n1-c1ccc(C)cc1	6	0.94	1.1	1	-4	-6
COc1ccc(-c2nn(-c3ccccc3C)cc2CNCCc2cnc[nH]2)cc1F	-50	1.5	1	2.3*	-129	-3
Cc1ccc(S(=O)(=O)Nc2ccc(NC(=O)Nc3cccc(C(F)(F)F)c3)cc2)cc1	-9	1.1	2.6*	0.9	13	-161
Cn1cnnc1SCC(=O)Nc1ccc(F)cc1	16	0.84	1.2	/	/	-15
COC(=O)c1nnn(-c2nonc2N)c1CSc1nc2ccccc2s1	10	0.9	0.95	1	1	5
CC(C)=CCc1c(O)cc2c(c1O)C(=O)CC(c1ccccc1)O2 (configuration not stated)	14	0.86	0.93	/	/	7
CC(C)c1c(C(=O)N/N=C/c2ccc3c(c2)OCO3)nnn1-c1nonc1N	-10	1.1	0.98	/	/	2
Cc1noc(C)c1CCC(=O)N1CCCC(CCC(=O)NCc2ccc(F)c(F)c2)C1 (configuration not stated)	-18	1.2	1	1.1	-7	-2
Cc1ccc(C)c(S(=O)(=O)N2CCN(C(=O)Cn3c(=O)cnc4ccccc43)CC2)c1	3	0.97	0.94	/	/	6
C/C(=N\NC(=O)c1ccc(OC2CCCC2)cc1)c1ccc(O)cc1	-14	1.1	0.99	/	/	1
CCN(CC(=O)Nc1ccccc1SC)Cc1nc2ccccc2c(=O)[nH]1	-39	1.4	0.97	/	/	3
Cc1ccc(SCCNC(=S)Nc2ccccc2)cc1	-27	1.3	2.2*	0.6	37	-115
Cc1ccc(NC2=NC3(CCCCC3)N=C(N)N2)c(C)c1	-49	1.5	1.1	3.7*	-272	-14
COc1ccc(N2C3=C(CC4=C2CCCC4=O)C(=O)CCC3)cc1	12	0.88	0.54	0.9	15	46*
CC(Sc1nnc(-c2ccco2)o1)C(=O)Nc1ccc(OC(F)F)cc1 (configuration not stated)	-10	1.1	0.49	/	/	51*
CSc1cccc(NC(=O)Nc2nc3c(C)cccc3s2)c1	-20	1.2	2.1*	/	/	-115
CC(C)(C)NC(=O)COc1coc(CN2CCN(Cc3ccccc3)CC2)cc1=O	-41	1.4	0.97	/	/	3
O=C(Nc1cc(Cl)cc(Cl)c1)C1CCC(=O)N1Cc1ccccc1Cl (configuration not stated)	2	0.98	2*	1.1	-6	-104
Cc1c(Cl)cccc1NC(=S)NCc1ccccc1Cl	-1	1	2.7*	1.1	-6	-169
FC(F)(F)c1cccc(CNC(=S)Nc2ccccc2)c1	-8	1.1	1.3	0.7	26	-34
CC(=O)Nc1ccc(SCC(=O)NNC(=O)CN(C)S(=O)(=O)c2ccc(C)cc2)cc1	-8	1.1	1	/	/	0
CCCCCCc1ccc(N2C[C@H](CCCCC)[C@@H](CC(=O)NCc3ccccc3)C2=O)cc1	9	0.91	2.3*	/	/	-134
COc1cccc(NC(=O)NC2CCN(Cc3nnnn3Cc3ccc4c(c3)OCO4)CC2)c1	-48	1.5	2.5*	/	/	-150
O=C(CSc1nnc(CNC(=O)c2ccc(F)cc2)o1)Nc1nccs1	-18	1.2	0.95	/	/	5
CCN(CC)CCCNC(=O)CNC(=S)N(CCCN1CCOCC1)Cc1cccs1	-14	1.1	1.1	2.1*	-112	-6
